# Measurements as given in ChEMBL document CHEMBL1133526, “Molecular simplification of 1,4-diazabicyclo[4.3.0]nonan-9-ones gives piperazine derivatives that maintain high nootropic activity” (2000).
# Where “and” joins values, the source holds several entries; their conditions need not be identical. Equal values may be shown once.
# Experiments:
# Assay type in all cases: functional
# Mus musculus [1] = organism: Mus musculus; experiment: (§1) Change in entry latency expressed as [(entry latency on day 2)-(entry latency on day 1)]
# Procedure, shortened: (§2)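 Mouse passive avoidance test using a light/dark box. Entering the dark side drops the mouse 40 cm into 10 °C water. Training is on day 1 and retention 24 h later. Test drug is given sc 20 min before training, in saline or DMSO/H2O vehicle. […] Mice not entering within 60 s are excluded. Retention latency is capped at 120 s. Δ = day 2 − day 1 latency.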
# Mus musculus [2] = experiment: Nootropic effect of the compound, when administered subcutaneously, on mouse passive Avoidance test, using Scopolamine as Amnesic drug on 1 st day
# Mus musculus [3] = experiment: Nootropic effect of the compound, when administered subcutaneously, on mouse passive Avoidance test, using Scopolamine as Amnesic drug on 2 nd day
# Mus musculus [4] = experiment: Minimum effective dose administered subcutaneously in mouse, activity given with reference to piracetam; settings: for minimal effective dose: Mus musculus, sc, read-out: MED
# Procedure, shortened: (§3)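 Mouse passive avoidance with scopolamine-induced amnesia (1.5 mg/kg ip after training; 40 cm fall into 10 °C water as punishment). Compounds are given sc in 1:10 dilution steps 20 min before training, in saline or DMSO/H2O. […] Piracetam is the ip reference.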
# Mus musculus [5] = experiment: Effect of 0.1 mg/kg compound on Amnesia induced by diphenhydramine (20 mg/Kg) in mouse passive Avoidance test on 2 nd day (no. of animals = 11)
# Procedure, shortened: (§4)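 Mouse passive avoidance. Compound is given ip 20 min before training. Diphenhydramine (20 mg/kg ip) or baclofen (2 mg/kg ip) is injected immediately after training. Entry latency into the dark, water-pitfall compartment is measured on day 1 and 24 h later, capped at 120 s. Compared with amnesic-only mice.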
# Mus musculus [6] = experiment: Effect of 0.1 mg/kg compound in the presence of saline on Amnesia in mouse passive Avoidance test on 2nd day, ip; settings: route intraperitoneal
# Procedure, shortened: (§5)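 Mouse passive avoidance without an amnesic agent. Compound is given ip at 0.1 mg/kg 20 min before training, followed by saline. Entry latency into the dark compartment (punishment: 40 cm fall into 10 °C water) is recorded on day 1 and in retention 24 h later, capped at 120 s. Compared with saline controls.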
# Mus musculus [7] = experiment: Effect of compound on Amnesia induced by Baclofen (2 mg/Kg ip) in mouse passive Avoidance test on 2 nd day at 0.1 mg/kg, ip; settings: route intraperitoneal; procedure, shortened: as §4
# Mus musculus [8] = experiment: Effect of 0.1 mg/kg compound on Amnesia induced by diphenhydramine (20 mg/Kg) in mouse passive Avoidance test on 1st day; (no. of animals = 11); procedure, shortened: as §4
# Mus musculus [9] = experiment: Effect of 0.1 mg/kg compound in the presence of saline on Amnesia in mouse passive Avoidance test on 1st day; procedure, shortened: as §5
# Mus musculus [10] = experiment: Effect of 0.1 mg/kg compound on Amnesia induced by diphenhydramine (20 mg/Kg) in mouse passive Avoidance test on 2 nd day (no. of animals = 12); procedure, shortened: as §4
# Mus musculus [11] = organism: Mus musculus; experiment: Change in entry latency expressed as [(latency on day 2)-(latency on day 1)]; procedure, shortened: as §2
# Mus musculus [12] = experiment: Effect of compound on Amnesia induced Clonidine (0.125 mg/kg) in mouse passive Avoidance test on 1st day at 0.1 mg/kg, ip; settings: route intraperitoneal
# Procedure, shortened: (§6)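 Mouse passive avoidance. Compound is given ip 20 min before training. Clonidine (0.125 mg/kg ip) is injected 60 min before training. Entry latency into the dark compartment (40 cm fall into 10 °C water) is measured on day 1 and 24 h later, capped at 120 s. Compared with clonidine-only mice.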
# Mus musculus [13] = experiment: Effect of 0.1 mg/kg compound on Amnesia induced by diphenhydramine (20 mg/Kg) in mouse passive Avoidance test on 1st day (no. of animals = 12); procedure, shortened: as §4
# Mus musculus [14] = experiment: Effect of compound on Amnesia induced Clonidine (0.125 mg/kg) in mouse passive Avoidance test on 2 nd day at 0.1 mg/kg, ip; settings: route intraperitoneal; procedure, shortened: as §6
# Mus musculus [15] = experiment: Effect of 0.1 mg/kg compound on Amnesia induced by Baclofen (2 mg/Kg ip) in mouse passive Avoidance test on 1 st day at 0.1 mg/kg, ip; procedure, shortened: as §4
# Mus musculus [16] = experiment: Nootropic effect of the compound, when administered subcutaneously, on mouse passive Avoidance test, using Scopolamine as Amnesic drug on 2 nd day; dose is limited by solubility problems; procedure, shortened: as §2
# Mus musculus [17] = experiment: Minimum effective dose administered subcutaneously in mouse, activity given with reference to piracetam, dose administered is limited by solubility problems; settings: sc, read-out: MED; procedure, shortened: as §3
# Mus musculus [18] = experiment: Minimum effective dose administered subcutaneously in mouse passive avoidance test; settings: sc, read-out: MED; procedure, shortened: as §3
# Mus musculus [19] = experiment: Minimum effective dose administered intraperitoneally in mouse passive avoidance test; settings: ip, read-out: MED
# Mus musculus [20] = experiment: Effect of 0.1 mg/kg compound, when administered intraperitoneally, on Amnesia induced by Clonidine (0.125 mg/Kg ip) in mouse passive Avoidance test on 2 nd day; settings: route intraperitoneal; procedure, shortened: as §6
# Mus musculus [21] = experiment: Effect of 0.1 mg/kg compound, when administered intraperitoneally, on Amnesia induced Clonidine (0.125 mg/kg) in mouse passive Avoidance test on 1st day; settings: route intraperitoneal; procedure, shortened: as §6
# Mus musculus [22] = experiment: Effect of 0.1 mg/kg compound, when administered intraperitoneally along with saline, on Amnesia in mouse passive Avoidance test on 1st day; settings: route intraperitoneal; procedure, shortened: as §5
# Mus musculus [23] = experiment: Effect of 0.1 mg/kg compound, when administered intraperitoneally, on Amnesia induced by Baclofen (2 mg/Kg ip) in mouse passive Avoidance test on 2nd day; settings: route intraperitoneal; procedure, shortened: as §4
# Mus musculus [24] = experiment: Effect of 0.1 mg/kg compound, when administered intraperitoneally along with saline, on Amnesia in mouse passive Avoidance test on 2nd day; settings: route intraperitoneal; procedure, shortened: as §5
# Mus musculus [25] = experiment: Effect of 0.1 mg/kg compound, when administered intraperitoneally, on Amnesia induced by Baclofen (2 mg/Kg ip) in mouse passive Avoidance test on 1st day; settings: route intraperitoneal; procedure, shortened: as §4
# Mus musculus [26] = experiment: Effect of 0.1 mg/kg compound, when administered intraperitoneally, on Amnesia induced by diphenhydramine (20 mg/Kg) in mouse passive Avoidance test on 1st day; settings: route intraperitoneal; procedure, shortened: as §4
# Mus musculus [27] = experiment: Effect of 0.1 mg/kg compound, when administered intraperitoneally, on Amnesia induced by diphenhydramine (20 mg/Kg) in mouse passive Avoidance test on 2 nd day; settings: route intraperitoneal; procedure, shortened: as §4
# Mus musculus [28] = experiment: Nootropic effect of the compound, when administered subcutaneously, on mouse passive Avoidance test, using Scopolamine as Amnesic drug on 2nd day; procedure, shortened: as §2
# Mus musculus [29] = organism: Mus musculus; experiment: as §1; remark: listed apart in the source
SMILES,Change in entry latency (Mus musculus [1]),Entry latency (Mus musculus [2]),Entry latency (Mus musculus [3]),minimal effective dose (Mus musculus [4]),minimal effective dose (Mus musculus [18]),further results
CCCC(=O)N1CCN(C(=O)c2ccc(F)cc2)CC1,92.2 s,19.8 s,112 s,10 mg/kg,,
CC(=O)N1CCN(C(=O)c2ccc(F)cc2)CC1,72.6 s,17.5 s,91.1 s,10 mg/kg,,
CCC(=O)N1CCN(C(=O)c2ccccc2)CC1,71 s and 69.1 s and 68.5 s and 67 s,20.5 s,91.5 s,0.001 mg/kg,,Entry latency (Mus musculus [5]): 84.3 s; Entry latency (Mus musculus [6]): 86.3 s; Entry latency (Mus musculus [7]): 73.2 s; Entry latency (Mus musculus [8]): 15.8 s; Entry latency (Mus musculus [9]): 17.2 s; Entry latency (Mus musculus [10]): 81.4 s; Change in entry latency (Mus musculus [11]): 56 s and 63.8 s; Entry latency (Mus musculus [12]): 15 s; Entry latency (Mus musculus [13]): 14.4 s; Entry latency (Mus musculus [14]): 78.8 s; Entry latency (Mus musculus [15]): 17.2 s
CC(=O)N1CCN(C(=O)c2ccccc2)CC1,107.7 s,11.3 s,,10 mg/kg,,Entry latency (Mus musculus [16]): 119 s
CC1C[C@@H]2CN(C(=O)c3ccccc3)CCN2C1=O (stereo in doubt; exo),,,,,,MED (Mus musculus [4]): 1 mg/kg
CCC(=O)N1CCN(S(=O)(=O)c2ccc(OC)cc2)CC1,,,,,,minimal effective dose (Mus musculus [17]): > 1 mg/kg
CCCC(=O)N1CCN(S(=O)(=O)c2ccc(F)cc2)CC1,,,,,> 10 mg/kg,
CN1[C@@H]2C[C@@H](OC(=O)[C@H](CO)c3ccccc3)C[C@H]1[C@@H]1O[C@@H]12 [SCOPOLAMINE],,,,,,minimal effective dose (Mus musculus [19]): 1.5 mg/kg
CCCCC(=O)N1CCN(S(=O)(=O)c2ccc(F)cc2)CC1,,,,,> 0.1 mg/kg,
CCCC(=O)N1CCN(C(=O)c2ccccc2)CC1,89.8 s,13.8 s,103.6 s,1 mg/kg,,
CCC(=O)N1CCN(C(=O)c2ccc(F)cc2)CC1,60.2 s,16.9 s,77.1 s,30 mg/kg,,
CCC(=O)N1CCN(C(=O)c2ccc(OC)cc2)CC1,78.5 s,17.6 s,96.1 s,10 mg/kg,,
CCC(=O)N1CCN(S(=O)(=O)c2ccc(Cl)cc2)CC1,,,,,> 0.1 mg/kg,
CC1C[C@@H]2CN(C(=O)c3ccccc3)CCN2C1=O (stereo in doubt; endo),,,,1 mg/kg,,
CCC(=O)N1CCN(S(=O)(=O)c2ccc([N+](=O)[O-])cc2)CC1,,,,,,minimal effective dose (Mus musculus [17]): > 0.1 mg/kg
CCCC(=O)N1CCN(S(=O)(=O)c2ccccc2)CC1,70.4 s,15 s,85.4 s,,1 mg/kg,
O=C1CCC2CN(S(=O)(=O)c3ccc(F)cc3)CCN12 (stereo unspecified),80.2 s and 64.1 s and 66.7 s,,,,,Entry latency (Mus musculus [20]): 81.2 s; Entry latency (Mus musculus [21]): 14.5 s; Entry latency (Mus musculus [22]): 14.3 s; Entry latency (Mus musculus [23]): 76.4 s; Entry latency (Mus musculus [24]): 94.5 s; Change in entry latency (Mus musculus [11]): 79.6 s; Entry latency (Mus musculus [25]): 12.3 s; Entry latency (Mus musculus [26]): 15.6 s; Entry latency (Mus musculus [27]): 95.2 s
CCC(=O)N1CCN(Cc2ccccc2)CC1,81.1 s,12.8 s,,10 mg/kg,,Entry latency (Mus musculus [28]): 93.9 s
CCC(=O)N1CCN(S(=O)(=O)c2ccccc2)CC1,,19 s,132 s,,0.1 mg/kg,Entry latency (Mus musculus [29]): 113 s
CC(=O)N1CCN(S(=O)(=O)c2ccc(F)cc2)CC1C (stereo unspecified),,16.6 s,99.2 s,,0.1 mg/kg,
CC(=O)N1CCN(S(=O)(=O)c2ccccc2)CC1,,17.5 s,104 s,0.01 mg/kg,,Entry latency (Mus musculus [29]): 86.5 s
CC(=O)N1CCN(S(=O)(=O)c2ccc(F)cc2)CC1,,19.8 s,89 s,0.01 mg/kg,,Entry latency (Mus musculus [29]): 69.2 s
CN1C2CC(OC(=O)C(CO)c3ccccc3)CC1C1OC12.NC(=O)CN1CCCC1=O (stereo unspecified),,17.6 s,108.8 s,,,Entry latency (Mus musculus [29]): 91.2 s; minimal effective dose (Mus musculus [19]): 30 mg/kg
CCC(=O)N1CCN(C(=O)c2ccc(C)cc2)CC1,,,,,,minimal effective dose (Mus musculus [17]): > 1 mg/kg
CCC(=O)N1CCN(S(=O)(=O)c2ccc(F)cc2)CC1,,15.9 s,90.6 s,,0.01 mg/kg,Entry latency (Mus musculus [29]): 74.7 s
CCC(=O)N1CCN(S(=O)(=O)c2ccc(C)cc2)CC1,,16.6 s,88.6 s,,10 mg/kg,Entry latency (Mus musculus [29]): 72 s
CCCCCC(=O)N1CCN(S(=O)(=O)c2ccc(F)cc2)CC1,,16.6 s,81.5 s,,1 mg/kg,Entry latency (Mus musculus [29]): 64.9 s
CCCN1CCN(S(=O)(=O)c2ccc(F)cc2)CC1,81.4 s,15.3 s,96.7 s,1 mg/kg,,
CCC(=O)N1CCN(C(=O)c2ccc([N+](=O)[O-])cc2)CC1,85.5 s,18.8 s,104.3 s,1 mg/kg,,
CCC(=O)N1CCN(C(=O)c2ccc(Cl)cc2)CC1,,,,,,minimal effective dose (Mus musculus [17]): > 1 mg/kg
